Results on one compound are retold here after publication PMC4804314 (Pharmacology Research & Perspectives, 2016).

Data set [1] has as its system sandwich‐cultured mouse (NMRI) hepatocytes. Description: Hepatobiliary disposition in sandwich-cultured mouse hepatocytes. The class given is in vitro ADME. To be noted: 1 μmol/L, 10 min.
Data set [2] has as its system sandwich‐cultured human hepatocytes. Briefly: Hepatobiliary disposition in sandwich-cultured human hepatocytes. To be noted: 10 min. The data set is classed as in vitro ADME. In outline:
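Sandwich-cultured human hepatocytes from three donor liver preparations, cultured 6 days. [14C]-test compound was applied at 10 and 250 μmol/L, with [3H]-taurocholate as transporter-function control and LDH release as cytotoxicity check. Radioactivity was read by LSC. Accumulation is mean ± SD of triplicate wells. BEI, CLbiliary, intracellular concentration and Cic/Cec were derived.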

The mark [3] stands for this setting: donor 1, 1 μmol/L, mean ± SD of triplicate wells.
The mark [4] stands for this setting: donor 2, 1 μmol/L, mean ± SD of triplicate wells.
The mark [5] stands for this setting: donor 3, 1 μmol/L, mean ± SD of triplicate wells.
Setting [6] is: mean ± standard error of 3 donors, 1 μmol/L.

Regarding `C[C@H](CCC(=O)NCCS(=O)(=O)O)[C@H]1CC[C@H]2[C@@H]3[C@H](O)C[C@@H]4C[C@H](O)CC[C@]4(C)[C@H]3C[C@H](O)[C@]12C` [TCA, taurocholate, reference compound], the BEI in data set [1] is given as 30.5%; in data set [2] (donor 1, 1 μmol/L) it was 44.6%; in data set [2] (donor 2, 1 μmol/L), 74.2%; in data set [2] (donor 3, 1 μmol/L), 66.5%; in data set [2] (setting [6]) it was 61.7 ± 8.9%. Besides, the CLbiliary in data set [1] stood at 66.8 mL/min/kg; in data set [2] (donor 1, 1 μmol/L), 7.16 mL/min/kg; in data set [2] (donor 2, 1 μmol/L), 19.3 mL/min/kg; in data set [2] (donor 3, 1 μmol/L) it was 31.0 mL/min/kg; in data set [2] (setting [6]) it was 19.2 ± 6.9 mL/min/kg. Also, the Cellular accumulation amounted to 150 ± 28 pmol/mg in data set [1] (mean ± SD of triplicate wells); 30.7 ± 2.8 pmol/mg in data set [2] (setting [3]); 23.2 ± 1.9 pmol/mg in data set [2] (setting [4]); 53.9 ± 2.0 pmol/mg in data set [2] (setting [5]); 35.9 ± 9.2 pmol/mg in data set [2] (setting [6]). The Total accumulation in data set [1] (mean ± SD of triplicate wells) turned out to be 215 ± 23 pmol/mg; in data set [2] (setting [3]), 55.3 ± 5.7 pmol/mg; in data set [2] (setting [4]), 89.7 ± 3.6 pmol/mg; in data set [2] (setting [5]), 161 ± 12 pmol/mg; in data set [2] (setting [6]), 102 ± 31 pmol/mg.
